Results collected from several papers.
Target: Calcium/calmodulin-dependent protein kinase kinase 2 (CAMKK2, Homo sapiens, UniProt Q96RR4)

| Compound | assay | conditions | measurement | result |
| --- | --- | --- | --- | --- |
| COc1cc(Nc2cnc(C#N)c(O[C@H](C)CN(C)C)n2)ncc1-c1cnn(C)c1 | enzyme activity, inhibitor, radiometric | 10 µM | remaining activity | 71% |
| O=C1NC(=O)c2cc(Nc3ccc(F)cc3)c(Nc3ccc(F)cc3)cc21 | cell-free assay | 0.5 µM | remaining signal | 88.3% |
| Cc1cnc(NC2CCOCC2)nc1-n1cnc(C(=O)NC(CN)c2cc(F)cc(Cl)c2)c1 (centres unmarked) | enzyme activity, inhibitor, radiometric | 1 µM | remaining activity | 81% |
| N#CCCc1ccc2c(c1)-c1[nH]c3ccc([N+](=O)[O-])cc3c1CC(=O)N2 | cell-free assay | 0.5 µM | remaining signal | 86.8% |
| O=C(Nc1cnn(-c2csc(C(=O)NC3COC3)c2)c1)Nc1ccccc1Cl | enzyme activity, inhibitor | 5 µM | remaining activity | 91.1% |
| O=C(O)c1cc(-c2ccc(C3CCNCC3)cc2)c2ccc(-c3ccc(C(F)(F)F)cc3)cc2c1 | cell-free assay, competition with immobilised ligand | 1 µM | remaining binding | 100% |
| Cc1cc(NC(=O)c2cccc3cc(-c4cccc5[nH]nc(N)c45)ccc23)ccc1F | enzyme activity, inhibitor | 0.1 µM | activity vs control | 90% |
| O=C(O)[C@H]1[C@H](Cn2nnc3ccccc3c2=O)CC[C@@H]1C(=O)c1ccc(OCCC2CCOCC2)cc1 | cell-free assay, competition with immobilised ligand | 1 µM | remaining binding | 90% |
| O=C(CSc1nc2nccnc2c(=O)n1CCc1ccccc1)Nc1nccs1 | enzyme activity, inhibitor | 10 µM | inhibition | 5% |
| O=C(NCc1ncc(C(F)(F)F)cc1Cl)c1ccc2c(c1)C1(CCS(=O)(=O)CC1)[C@H](C1CC1)N2S(=O)(=O)c1ccc(F)cc1 | cell-free assay, competition with immobilised ligand | 1 µM | remaining binding | 100% |
| Nc1nc(NC2CCCCC2)sc1C(=O)c1ccccc1 | enzyme activity, inhibitor | 10 µM | remaining activity | 63% |
| CC(=O)Nc1c(C(C)=O)c(=O)n(C)c2nc(-c3ccc(Cl)cc3Cl)c(-c3ccc(Cl)cc3)cc12 | cell-free assay, competition with immobilised ligand | 1 µM | remaining binding | 100% |
| Oc1cccc(-c2nc(N3CCOCC3)c3oc4ncccc4c3n2)c1 | enzyme activity, inhibitor | 10 µM | remaining activity | 114% |
| COc1cccc2c(NCc3ccccc3)nc(-n3c(N)nc4ccccc43)nc12 | target engagement in cells, inhibitor, chemoproteomics | 20 mM | inhibition | -5.8% |
| CN1CC(Oc2cnc(C#N)cc2-c2ccn3nc(NC(=O)C4CC4)cc3c2)C1 | enzyme activity, inhibitor | 1 µM | inhibition | 5% |
| FC(F)(F)Oc1cccc(-c2cnc3ccc(-c4ccncc4)nn23)c1 | enzyme activity, inhibitor, radiometric | 1 µM | activity vs control | 59% |
| CN(C)c1nccc(-c2cnc3ncccn23)n1 | binding | 1 µM | remaining binding | 100% |
| Cc1ccc(NC(=O)c2ccc(C)c(C(F)(F)F)c2)cc1C#Cc1nn(C2CCC(O)CC2)c2ncnc(N)c12 (centres unmarked) | cell-free assay | 10 µM | remaining signal | 55% |
| CCCOc1ccc([C@H]2[C@H](C(=O)O)[C@@H](c3ccc4c(c3)OCO4)CN2CC(=O)Nc2c(CC)cccc2CC)cc1 | cell-free assay, competition with immobilised ligand | 1 µM | remaining binding | 93% |
| Cn1c2c(c3ccc(Cl)c(Cl)c31)C(C#N)C1(CCCC1)NC2=O (centres unmarked) | thermal stability, DSF | 10 µM | ΔTm | 0.3 °C |
| COc1cc(/C=C/C(=O)CC(=O)/C=C/c2ccc(O)c(OC)c2)ccc1O | enzyme activity, inhibitor | 1 µM | activity vs control | 44% |
| C[C@H](c1ccnc(Nc2nc3ccc(-c4cc(N(C)C)ncn4)cc3[nH]2)c1)N1CCN(C(=O)CC(F)(F)F)CC1 | cell-free assay, competition with immobilised ligand | 0.1 µM | remaining binding | 77% |
| O=C(O)c1ccc2c3c1cccc3c(=O)n1c3ccccc3nc21 | cell-free assay | 0.5 µM | remaining signal | 7.88% |
| c1ccc(CNc2nc(N3CCOc4ccccc43)nc3c2CCCC3)cc1 | target engagement in cells, inhibitor, chemoproteomics | 20 mM | inhibition | 0.1% |
| CN1CCC2(CC1)NC(=O)c1c(c3ccc(Cl)c(Cl)c3n1C)C2C#N (racemic) | thermal stability, DSF | 10 µM | ΔTm | 1 °C |
| CCc1ccccc1C(=O)Nc1n[nH]c2c(C)c(F)c(C3C(C#N)=C(C)N(C)C(C)=C3C#N)cc12 | cell-free assay, competition with immobilised ligand | 1 µM | remaining binding | 95% |
| CCC1(CC)NC(=O)c2c(c3ccc(Cl)c(Cl)c3n2C)C1C#N (centres unmarked) | thermal stability, DSF | 10 µM | ΔTm | 0.3 °C |
| COc1ccc2c(c1)O[C@H](c1ccc(OC)c(OC)c1)C[C@@H]2NC(=O)C1(c2ccc3c(c2)OC(F)(F)O3)CC1 | cell-free assay, competition with immobilised ligand | 1 µM | remaining binding | 100% |
| CC(C)(C)c1nc(-c2cccc(NS(=O)(=O)c3c(F)cccc3F)c2F)c(-c2ccnc(N)n2)s1 | enzyme activity, inhibitor, radiometric | 1 µM | remaining activity | 113% |
